From ChEMBL document CHEMBL1131183, “New 1alpha,25-dihydroxy-19-norvitamin D3 compounds of high biological activity: synthesis and biological evaluation of 2-hydroxymethyl, 2-methyl, and 2-methylene analogues” (1998)
Where “and” joins values, the source holds several entries; their conditions need not be identical. Equal values may be shown once.

How the values were obtained:
[1] = molecular target: T1, Vitamin D3 receptor (Sus scrofa) (UniProt A3RGC1); experiment: Inhibition of 1-alpha,25-(OH)2D3 binding to porcine intestinal vitamin D receptor
T1 sequence (whole entry): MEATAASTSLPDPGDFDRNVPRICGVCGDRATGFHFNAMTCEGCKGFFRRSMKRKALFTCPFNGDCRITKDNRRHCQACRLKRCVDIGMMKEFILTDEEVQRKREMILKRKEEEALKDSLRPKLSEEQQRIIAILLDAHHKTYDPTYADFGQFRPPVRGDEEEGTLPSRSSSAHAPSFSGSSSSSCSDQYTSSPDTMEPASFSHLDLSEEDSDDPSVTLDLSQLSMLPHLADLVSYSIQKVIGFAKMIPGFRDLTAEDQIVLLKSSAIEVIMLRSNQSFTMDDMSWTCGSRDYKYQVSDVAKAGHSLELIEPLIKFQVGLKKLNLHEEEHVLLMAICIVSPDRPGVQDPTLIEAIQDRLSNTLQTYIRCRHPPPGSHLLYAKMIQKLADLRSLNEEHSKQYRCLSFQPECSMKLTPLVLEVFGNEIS
Outline: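 Porcine intestinal nuclear extract, 0.1 mg protein (200 fmol binding activity) per tube, incubated with 10 000 cpm 1α,25-(OH)2[26,27-3H]D3 plus graded unlabelled standard or analogue in ethanol, 4 h room temperature with shaking. Bound label captured on hydroxyapatite, washed with TE/5% Triton, counted by scintillation. ED50 = concentration displacing 50% of label, from dose-response curves; triplicate on two occasions.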

Rattus norvegicus [2] = organism: Rattus norvegicus; experiment: Bone calcium mobilization measured in vitamin D-deficient rats on a low-calcium diet(260); type: functional, organism-based
Outline: (§1)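 Weanling male rats kept on 0.47% Ca diet 1 week, then 0.02% Ca diet 3 weeks; dosed ip daily for 7 days (130 or 260 pmol) in 0.1 mL propylene glycol/ethanol 95:5 during last week; vehicle controls. Serum Ca measured 24 h after last dose by atomic absorption with 0.1% LaCl3; rise in serum Ca taken as bone mobilization. ≥6 rats/group, mean ± SEM, Student's t-test.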

Rattus norvegicus [3] = organism: Rattus norvegicus; experiment: Support of intestinal calcium transport measured in vitamin D-deficient rats on a low-calcium diet(260); type: functional
Outline: (§2)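 Vitamin D-deficient weanling male rats, 0.47% Ca diet 1 week then 0.02% Ca diet 3 weeks, given 130 or 260 pmol ip daily for 7 days in 0.1 mL propylene glycol/ethanol 95:5; vehicle controls. Killed 24 h after last dose; everted sac of proximal 10 cm intestine, Ca by atomic absorption, expressed as serosal/mucosal ratio. ≥6 rats/group, mean ± SEM, t-test.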

Rattus norvegicus [4] = organism: Rattus norvegicus; experiment: Support of intestinal calcium transport measured in vitamin D-deficient rats on a low-calcium diet(130); type: functional; outline: as §2
HL-60 = experiment: Induced differentiation of human promyelocyte HL-60 cells into monocytes; type: functional; conditions: read-out: ED50 (the source's name)
Rattus norvegicus [5] = organism: Rattus norvegicus; experiment: Bone calcium mobilization measured in vitamin D-deficient rats on a low-calcium diet(130); type: functional, organism-based; outline: as §1
[6] = molecular target: T1, Vitamin D3 receptor (Sus scrofa)

SMILES | ED50 [1] | Serum Ca2+ (Rattus norvegicus [2]) | Ca2+ transport S/M (Rattus norvegicus [3]) | Ca2+ transport S/M (Rattus norvegicus [4]) | EC50 (HL-60) | Serum Ca2+ (Rattus norvegicus [5]) | EC50 (HL-60; Homo sapiens, HL-60) | ED50 [6]
C=C1/C(=C\C=C2/CCC[C@]3(C)[C@@H]([C@H](C)CCCC(C)(C)O)CC[C@@H]23)C[C@@H](O)C[C@@H]1O [CALCITRIOL] | 0.09 nM | 6.6 [middle of 4 runs] | 6.2 and 5.6 and 4.6 and 6.6 |  |  |  |  | 
CC1[C@H](O)CC(=C/C=C2\CCC[C@]3(C)[C@@H]([C@@H](C)CCCC(C)(C)O)CC[C@@H]23)C[C@H]1O (stereo partly specified) [listing 1 of 3 here] |  |  | 3.8 | 2.9 | 0.7 nM |  |  | 
C=C1[C@H](O)CC(=C/C=C2\CCC[C@]3(C)[C@@H]([C@@H](C)CCCC(C)(C)O)CC[C@@H]23)C[C@H]1O [DP001] |  | 14.4 | 4.6 | 5.8 |  | 13.8 | 0.15 nM | 0.1 nM
C[C@@H](CCCC(C)(C)O)[C@H]1CC[C@H]2/C(=C/C=C3C[C@@H](O)C(CO)[C@H](O)C3)CCC[C@]12C (stereo partly specified) [listing 1 of 3 here] |  |  | 3.5 | 3.5 | 4.5 nM |  |  | 
C[C@@H](CCCC(C)(C)O)[C@H]1CC[C@H]2/C(=C/C=C3C[C@@H](O)C(CO)[C@H](O)C3)CCC[C@]12C (stereo partly specified) [listing 2 of 3 here] |  | 3.5 and 3.9 |  |  |  | 3.6 and 4 |  | 
CC1[C@H](O)CC(=C/C=C2\CCC[C@]3(C)[C@@H]([C@H](C)CCCC(C)(C)O)CC[C@@H]23)C[C@H]1O (stereo partly specified) [listing 1 of 3 here] |  | 3.8 and 5.8 |  |  |  | 4.1 and 4.8 |  | 
C=C1[C@H](O)CC(=C/C=C2\CCC[C@]3(C)[C@@H]([C@H](C)CCCC(C)(C)O)CC[C@@H]23)C[C@H]1O |  | 9.6 | 4.9 | 5.3 |  | 9.9 | 4.2 nM | 0.12 nM
CC1[C@H](O)CC(=C/C=C2\CCC[C@]3(C)[C@@H]([C@H](C)CCCC(C)(C)O)CC[C@@H]23)C[C@H]1O (stereo partly specified) [listing 2 of 3 here] |  |  | 3 | 4.4 | 8 nM |  |  | 
C[C@@H](CCCC(C)(C)O)[C@H]1CC[C@H]2/C(=C/C=C3C[C@@H](O)C(CO)[C@H](O)C3)CCC[C@]12C (stereo partly specified) [listing 3 of 3 here] |  |  | 5.8 | 5 | 2 nM |  |  | 
CC1[C@H](O)CC(=C/C=C2\CCC[C@]3(C)[C@@H]([C@@H](C)CCCC(C)(C)O)CC[C@@H]23)C[C@H]1O (stereo partly specified) [listing 2 of 3 here] |  | 10.3 and 4.4 |  |  |  | 8.3 and 4.4 |  | 0.4 nM and 0.5 nM
C[C@H](CCCC(C)(C)O)[C@H]1CC[C@H]2/C(=C/C=C3C[C@@H](O)C(CO)[C@H](O)C3)CCC[C@]12C (stereo partly specified) |  |  |  |  |  |  | 20 nM | 
CC1[C@H](O)CC(=C/C=C2\CCC[C@]3(C)[C@@H]([C@H](C)CCCC(C)(C)O)CC[C@@H]23)C[C@H]1O (stereo partly specified) [listing 3 of 3 here] |  |  | 5.3 | 4.3 | 0.08 nM |  |  | 
CC1[C@H](O)CC(=C/C=C2\CCC[C@]3(C)[C@@H]([C@@H](C)CCCC(C)(C)O)CC[C@@H]23)C[C@H]1O (stereo partly specified) [listing 3 of 3 here] |  |  | 8.4 | 12.9 | 0.07 nM |  |  | 
